Experimental data of several laboratories.
PIK3CA Q546K: Phosphatidylinositol 4,5-bisphosphate 3-kinase catalytic subunit alpha isoform (PIK3CA, Homo sapiens, UniProt P42336, Q546K)
PIK3CA M1043I: Phosphatidylinositol 4,5-bisphosphate 3-kinase catalytic subunit alpha isoform (PIK3CA, Homo sapiens, UniProt P42336, M1043I)
PIK3CA C420R: Phosphatidylinositol 4,5-bisphosphate 3-kinase catalytic subunit alpha isoform (PIK3CA, Homo sapiens, UniProt P42336, C420R)
PIK3CA E545A: Phosphatidylinositol 4,5-bisphosphate 3-kinase catalytic subunit alpha isoform (PIK3CA, Homo sapiens, UniProt P42336, E545A)
PIK3CA E542K: Phosphatidylinositol 4,5-bisphosphate 3-kinase catalytic subunit alpha isoform (PIK3CA, Homo sapiens, UniProt P42336, E542K)
PIK3CA H1047L: Phosphatidylinositol 4,5-bisphosphate 3-kinase catalytic subunit alpha isoform (PIK3CA, Homo sapiens, UniProt P42336, H1047L)
PIK3CA: Phosphatidylinositol 4,5-bisphosphate 3-kinase catalytic subunit alpha isoform (PIK3CA, Homo sapiens, UniProt P42336)
PIK3CA H1047Y: Phosphatidylinositol 4,5-bisphosphate 3-kinase catalytic subunit alpha isoform (PIK3CA, Homo sapiens, UniProt P42336, H1047Y)
PIK3CA E545K: Phosphatidylinositol 4,5-bisphosphate 3-kinase catalytic subunit alpha isoform (PIK3CA, Homo sapiens, UniProt P42336, E545K)

Compound | target | assay | conditions | remaining binding [%]
C[C@@H]1CCN(c2nccc(-c3cnn4ncccc34)n2)C1 | PIK3CA Q546K | binding | 1 µM | 79
COc1ncc2cc3ccccc3nc2c1C#N | PIK3CA M1043I | cell-free assay, competition with immobilised ligand | 5 µM | 100
Cc1cnc(Nc2ccc(C(=O)N3CCC(N4CCCC4)CC3)cc2)nc1-c1cc2ccccc2s1 | PIK3CA M1043I | binding, competition with immobilised ligand | 1 µM | 74
O=C(Nc1c[nH]nc1C(=O)NC1CCNCC1)c1cc(F)cc(F)c1 | PIK3CA C420R | binding, competition with immobilised ligand | 1 µM | 100
C[C@@]1(Cc2ccc(C#N)cc2)C(=O)N(c2cc(Cl)cc(Cl)c2)c2ncc(C(=O)NC3(c4nc(C5CCC5)no4)CC3)n21 | PIK3CA E545A | cell-free assay, competition with immobilised ligand | 1 µM | 100
N[C@H]1CCN(c2nccc(-c3cnn4ncccc34)n2)C1 | PIK3CA M1043I | binding | 1 µM | 91
COc1cnc(Nc2cccc(S(N)(=O)=O)c2)nc1N1CCN(c2ccccc2)C(=O)C1 | PIK3CA E542K | binding, competition with immobilised ligand | 1 µM | 91
O=C(NCCCN1CCOCC1)c1ccc(Nc2ncc(Cl)c(-c3ccc(Cl)s3)n2)cc1 | PIK3CA H1047L | binding, competition with immobilised ligand | 1 µM | 100
c1cnn2ncc(-c3ccnc(N4CCC45COC5)n3)c2c1 | PIK3CA | binding | 1 µM | 79
O=C(O)c1cc(-c2ccc(C3CCNCC3)cc2)c2ccc(-c3ccc(C(F)(F)F)cc3)cc2c1 | PIK3CA M1043I | cell-free assay, competition with immobilised ligand | 1 µM | 100
CN1CCN(c2ccc(Nc3nccc(-c4cccc([N+](=O)[O-])c4)n3)cc2C(F)(F)F)CC1 | PIK3CA C420R | binding | 10 µM | 53
C[C@@H](c1ccc(-n2cnc3c(N)ncnc32)cc1)N1CCc2nn(C)c(Cc3ccccc3)c2C1=O | PIK3CA M1043I | binding, competition with immobilised ligand | 0.1 µM | 89
C=CC(=O)N1CCC(C(=O)NCC(=O)N2CCN(c3nc(-c4cnc(N)nc4C(F)F)nc(N4CCOCC4)n3)CC2)CC1 | PIK3CA M1043I | binding, competition with immobilised ligand | 1 µM | 0
CCS(=O)(=O)c1cc2cc(C[C@@](O)(CC(C)(C)c3ccc(F)cc3C(N)=O)C(F)(F)F)[nH]c2cn1 | PIK3CA M1043I | cell-free assay, competition with immobilised ligand | 1 µM | 99
O=C(c1ccc(Nc2ncc(Cl)c(-c3ccc(Cl)s3)n2)cc1)N1CCC(N2CCCC2)CC1 | PIK3CA H1047Y | binding, competition with immobilised ligand | 1 µM | 100
CNC(=O)[C@@H]1CC[C@@H](n2c(-c3ccc4cnccc4c3)nc3ccc(C(=O)NCc4cccc(C(N)=O)c4)cc32)C1 | PIK3CA M1043I | binding, competition with immobilised ligand | 1 µM | 79
O=C(c1ccc(Nc2nccc(-c3cc4ccccc4s3)n2)cc1)N1CCC(N2CCCC2)CC1 | PIK3CA | binding, competition with immobilised ligand | 1 µM | 100

Compound | target | assay | conditions | remaining binding [%]
FC(F)(F)c1ccc2c(c1)nc(-c1cccnc1)n2C1CC1 | PIK3CA Q546K | cell-free assay, competition with immobilised ligand | 1 µM | 99
CCN1CCN(Cc2ccc(C(=O)Nc3ccc(C)c(Oc4ccc5c(c4)CC(=O)N5)c3)cc2C(F)(F)F)CC1 | PIK3CA E545K | binding, competition with immobilised ligand | 1 µM | 93
CS(=O)(=O)N1CCCC(NC(=O)[C@H](CCC2CCCCC2)NC(=O)c2ccc(CNc3ncnc4c3nnn4-c3ccccc3)cc2)C1 (stereo partly shown) | PIK3CA E545K | cell-free assay, competition with immobilised ligand | 0.1 µM | 53
Nc1ncc2c(n1)-c1c([nH]c3ccc(C#CC4CC4)cc13)CCCC2 | PIK3CA E545K | binding, competition with immobilised ligand | 1 µM | 100
CN(CCCC(F)(F)F)c1nccc(-c2cnn3ncccc23)n1 | PIK3CA M1043I | binding | 1 µM | 100
COc1cnc(Nc2cccc(S(N)(=O)=O)c2)nc1N1CCN(c2ccccc2)CC1 | PIK3CA E542K | binding, competition with immobilised ligand | 1 µM | 93
O=C(NCC1CCOCC1)c1n[nH]cc1NC(=O)c1c(F)cccc1F | PIK3CA H1047L | binding, competition with immobilised ligand | 1 µM | 74
CN1CCN(c2ccc(Nc3nccc(-c4ccccc4)n3)cc2C(F)(F)F)CC1 | PIK3CA E545A | binding | 10 µM | 100
NS(=O)(=O)c1cc(NC(=O)C2(c3ccccc3Cl)CC2)ccc1Oc1cccc(Cl)c1 | PIK3CA | cell-free assay, competition with immobilised ligand | 1 µM | 100
Cc1cnn2ncc(-c3ccnc(N(C)C)n3)c2c1 | PIK3CA | binding | 1 µM | 100
CC(=O)c1c(NS(C)(=O)=O)c2cc(-c3ccc(Cl)cc3)c(-c3ccc(Cl)cc3Cl)nc2n(C)c1=O | PIK3CA | cell-free assay, competition with immobilised ligand | 1 µM | 100
O=C(c1ccc(Nc2ncc(Cl)c(-c3cc4ccccc4s3)n2)cc1)N1CCC(N2CCCC2)CC1 | PIK3CA M1043I | binding, competition with immobilised ligand | 1 µM | 62
c1cncc(-c2cccc(Nc3nccc(NC4CCCCC4)n3)c2)c1 | PIK3CA Q546K | binding, competition with immobilised ligand | 10 µM | 100
CN(C)c1ncc(F)c(-c2cnn3ncccc23)n1 | PIK3CA E545K | binding | 1 µM | 63
CO[C@@H](C)c1c(Nc2ccc([C@H](N(C)C(=O)C3CCS(=O)(=O)CC3)C(F)(F)F)cc2)cnc2cc(Cl)nn12 | PIK3CA E545K | binding, competition with immobilised ligand | 1 µM | 48
CC1CCCN1c1nccc(-c2cnn3ncccc23)n1 (stereo not shown) | PIK3CA | binding | 1 µM | 100
O=C(NCCCN1CCOCC1)c1ccc(Nc2nccc(-c3cc4ccccc4s3)n2)cc1 | PIK3CA H1047Y | binding, competition with immobilised ligand | 1 µM | 73
